Activity calls are given as the source filed them. The rule behind the calls is not given here.
Key:
[1] = Terminal half life in Wistar rat heart at 10 mg/kg, po after 0.5 to 72 hrs by HPLC analysis; assay type: ADME, organism-based; conditions: read-out: beta t1/2 (converted)
Procedure, shortened: (§1)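 Wistar rats were dosed orally and killed by abdominal aorta transection at 0.5, 1, 2, 4, 6, 8, 12, 24, 48 and 72 h. Organs were excised at once, minced and homogenized at 4 °C in normal saline to a 25% (w/v) homogenate. After spinning at 3000 × g, 4 °C, 10 min, supernatants were analysed by HPLC. Values are mean ± SEM, n = 5 per point.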

[2] = Acute toxicity in ICR mouse assessed as mortality at 1200 mg/kg, ig administered daily for 2 weeks measured during compound dosing; assay type: organism-based; conditions: in vivo, po
Procedure, shortened: (§2)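 ICR mice, sixty in total, half male and half female, 20 ± 2 g. Intragastric dosing at 1200, 1600, 2133.3, 2844.40, 5056.79 or 6742.38 mg/kg. Animals watched daily over two weeks for survival and physiological abnormalities or untoward reactions. Percent mortality recorded per dose group.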

[3] = Acute toxicity in ICR mouse assessed as mortality at 2133.30 mg/kg, ig administered daily for 2 weeks measured during compound dosing; assay type: organism-based; conditions: in vivo, po, 2133.3 mg/kg; procedure, shortened: as §2
Heart = assay: AUC (0 to 72 hrs) in Wistar rat heart at 10 mg/kg, po by HPLC analysis; assay type: ADME, organism-based; design: time < 72 hr, dose 10 mg/kg, route oral; conditions: in vivo; procedure, shortened: as §1
[4] = Elimination rate constant in Wistar rat brain at 10 mg/kg, po after 0.5 to 72 hrs by HPLC analysis; assay type: ADME, organism-based; procedure, shortened: as §1
Lung = assay: AUC (0 to 72 hrs) in Wistar rat lung at 10 mg/kg, po by HPLC analysis; assay type: ADME, organism-based; design: dose 10 mg/kg, time < 72 hr, route oral; conditions: in vivo; procedure, shortened: as §1
Brain = assay: AUC (0 to 72 hrs) in Wistar rat brain at 10 mg/kg, po by HPLC analysis; assay type: ADME, organism-based; design: dose 10 mg/kg, time < 72 hr, route oral; conditions: in vivo; procedure, shortened: as §1
[5] = Elimination rate constant in Wistar rat plasma at 10 mg/kg, po after 0.5 to 72 hrs by HPLC analysis; assay type: ADME, organism-based
Procedure, shortened: (§3)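 Wistar rats got an oral dose. Venous blood (0.5 mL) was taken predose and at 0.5, 1, 2, 4, 6, 8, 12, 24, 48 and 72 h, and plasma was spun 4000 × g, 4 °C, 10 min. Samples with internal standard were acetonitrile-precipitated, filtered and run on C18 reverse-phase HPLC with UV detection. Calibration used weighted regression of peak height ratio.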

[6] = Cmax in Wistar rat plasma at 10 mg/kg, po after 0.5 to 72 hrs by HPLC analysis; assay type: ADME, organism-based; design: dose 10 mg/kg, route oral; procedure, shortened: as §3
[7] = AUC (0 to 72 hrs) in Wistar rat plasma at 10 mg/kg, po by HPLC analysis; assay type: ADME, organism-based; design: dose 10 mg/kg, time < 72 hr, route oral; procedure, shortened: as §3
Stomach = assay: AUC (0 to 72 hrs) in Wistar rat stomach at 10 mg/kg, po by HPLC analysis; assay type: ADME, organism-based; design: time < 72 hr, dose 10 mg/kg, route oral; conditions: in vivo; procedure, shortened: as §1
[8] = Tmax in Wistar rat heart at 10 mg/kg, po after 0.5 to 72 hrs by HPLC analysis; assay type: ADME, organism-based; procedure, shortened: as §1
Mus musculus [9] = assay: Acute toxicity in ICR mouse assessed as respiratory movements at 1200 mg/kg, ig administered daily for 2 weeks measured during compound dosing; assay type: organism-based; conditions: in vivo, po, 336 h; procedure, shortened: as §2
[10] = Acute toxicity in ICR mouse assessed as mortality at 2844.40 mg/kg, ig administered daily for 2 weeks measured during compound dosing; assay type: organism-based; conditions: in vivo, po, 2844.4 mg/kg; procedure, shortened: as §2
[11] = Terminal half life in Wistar rat kidney at 10 mg/kg, po after 0.5 to 72 hrs by HPLC analysis; assay type: ADME, organism-based; conditions: read-out: beta t1/2 (converted); procedure, shortened: as §1
[12] = Cmax in Wistar rat heart at 10 mg/kg, po after 0.5 to 72 hrs by HPLC analysis; assay type: ADME, organism-based; design: dose 10 mg/kg, route oral; procedure, shortened: as §1
[13] = Cmax in Wistar rat brain at 10 mg/kg, po after 0.5 to 72 hrs by HPLC analysis; assay type: ADME, organism-based; design: dose 10 mg/kg, route oral; procedure, shortened: as §1
[14] = Elimination rate constant in Wistar rat stomach at 10 mg/kg, po after 0.5 to 72 hrs by HPLC analysis; assay type: ADME, organism-based; procedure, shortened: as §1
[15] = Elimination rate constant in Wistar rat kidney at 10 mg/kg, po after 0.5 to 72 hrs by HPLC analysis; assay type: ADME, organism-based; procedure, shortened: as §1
[16] = Elimination rate constant in Wistar rat heart at 10 mg/kg, po after 0.5 to 72 hrs by HPLC analysis; assay type: ADME, organism-based; procedure, shortened: as §1
Mus musculus [17] = assay: Acute toxicity in ICR mouse assessed as aggressiveness at 1200 mg/kg, ig administered daily for 2 weeks measured during compound dosing; assay type: organism-based; conditions: in vivo, po, 336 h; procedure, shortened: as §2
[18] = Tmax in Wistar rat kidney at 10 mg/kg, po after 0.5 to 72 hrs by HPLC analysis; assay type: ADME, organism-based; procedure, shortened: as §1
[19] = Acute toxicity in ICR mouse assessed as mortality at 1600 mg/kg, ig administered daily for 2 weeks measured during compound dosing; assay type: organism-based; conditions: in vivo, po; procedure, shortened: as §2
Rattus norvegicus = assay: Antihypertensive activity in spontaneous hypertensive rat model assessed as reduction in mean blood pressure at 10 mg/kg, po administered for 12 hrs; assay type: functional, organism-based
Procedure, shortened: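 Male SHRs were randomized, n = 6 per group. Compound was suspended in DMSO/oleic acid (1:4) and given by oral gavage; vehicle controls got the same volume of solvent. SBP and DBP were recorded in conscious animals by noninvasive tail-artery manometry. MBP = (SBP − DBP)/3 + DBP. Data are mean ± SEM, with p < 0.05 taken as significant.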

[20] = Terminal half life in Wistar rat liver at 10 mg/kg, po after 0.5 to 72 hrs by HPLC analysis; assay type: ADME, organism-based; conditions: read-out: beta t1/2 (converted); procedure, shortened: as §1
[21] = Tmax in Wistar rat stomach at 10 mg/kg, po after 0.5 to 72 hrs by HPLC analysis; assay type: ADME, organism-based; procedure, shortened: as §1
[22] = Acute toxicity in ICR mouse assessed as mortality at 5056.79 mg/kg, ig administered daily for 2 weeks measured during compound dosing; assay type: organism-based; conditions: in vivo, po; procedure, shortened: as §2
[23] = Cmax in Wistar rat lung at 10 mg/kg, po after 0.5 to 72 hrs by HPLC analysis; assay type: ADME, organism-based; design: dose 10 mg/kg, route oral; procedure, shortened: as §1
[24] = Tmax in Wistar rat spleen at 10 mg/kg, po after 0.5 to 72 hrs by HPLC analysis; assay type: ADME, organism-based; procedure, shortened: as §1
Kidney = assay: AUC (0 to 72 hrs) in Wistar rat kidney at 10 mg/kg, po by HPLC analysis; assay type: ADME, organism-based; design: dose 10 mg/kg, time < 72 hr, route oral; conditions: in vivo; procedure, shortened: as §1
Liver = assay: AUC (0 to 72 hrs) in Wistar rat liver at 10 mg/kg, po by HPLC analysis; assay type: ADME, organism-based; design: time < 72 hr, dose 10 mg/kg, route oral; conditions: in vivo; procedure, shortened: as §1

Q: For `CCCCc1nc(Cl)c(C(=O)O)n1Cc1ccc(-c2ccccc2-c2noc(=O)[nH]2)cc1`, which half-life [1] is on record?
A: Its half-life is 9.13 h.

Q: And the mortality at 336 h [2]?
A: Its mortality at 336 h is 0%.

Q: What about the mortality at 336 h [3] of the same compound?
A: Its mortality at 336 h is 20%.

Q: What about the AUC (Heart) of the same compound?
A: The AUC was 200.41 ng·h/g.

Q: What about the k el [4] of the same compound?
A: Its k el is 1.14e-05 s⁻¹.

Q: And the AUC (Lung)?
A: Its AUC is 213.96 ng·h/g.

Q: And the AUC (Brain)?
A: The AUC was 123.07 ng·h/g.

Q: What about the k el [5] of the same compound?
A: The k el was 1.11e-05 s⁻¹.

Q: And the Cmax [6]?
A: The Cmax was 10.3 ng/mL.

Q: And the AUC(0-t) at 72 h [7]?
A: The AUC(0-t) at 72 h was 296 ng·h/mL.

Q: And the AUC (Stomach)?
A: The AUC was 221.03 ng·h/g.

Q: And the Tmax [8]?
A: The Tmax was 0.5 h.

Q: What about the Activity (Mus musculus [9]) of the same compound?
A: The Activity was “Non-toxic”.

Q: What about the mortality at 336 h [10] of the same compound?
A: Its mortality at 336 h is 40%.

Q: What about the half-life [11] of the same compound?
A: The half-life was 15.6 h.

Q: And the Cmax [12]?
A: The Cmax was 8.87 ng/g.

Q: What about the Cmax [13] of the same compound?
A: The Cmax was 5.8 ng/g.

Q: And the k el [14]?
A: The k el was 1.39e-05 s⁻¹.

Q: What about the k el [15] of the same compound?
A: Its k el is 1.11e-05 s⁻¹.

Q: And the k el [16]?
A: The k el was 2.11e-05 s⁻¹.

Q: And the Activity (Mus musculus [17])?
A: The Activity was “Non-toxic”.

Q: And the Tmax [18]?
A: The Tmax was 0.5 h.

Q: What about the mortality at 336 h [19] of the same compound?
A: The mortality at 336 h was 10%.

Q: What about the Activity (Rattus norvegicus) of the same compound?
A: The Activity was “Active”.

Q: And the half-life [20]?
A: The half-life was 10.7 h.

Q: And the Tmax [21]?
A: Its Tmax is 0.5 h.

Q: What about the mortality at 336 h [22] of the same compound?
A: Its mortality at 336 h is 90%.

Q: What about the Cmax [23] of the same compound?
A: Its Cmax is 9.16 ng/g.

Q: What about the Tmax [24] of the same compound?
A: Its Tmax is 4 h.

Q: What about the AUC (Kidney) of the same compound?
A: Its AUC is 202.97 ng·h/g.

Q: What about the AUC (Liver) of the same compound?
A: The AUC was 260.05 ng·h/g.

Source: ChEMBL document CHEMBL3784931, “Synthesis and evaluation of novel angiotensin II receptor 1 antagonists as anti-hypertension drugs” (Bioorg Med Chem, 2016)
